Assay results published in ChEMBL document CHEMBL4513216, “Probing the Open Global Health Chemical Diversity Library for Multistage-Active Starting Points for Next-Generation Antimalarials” (ACS Infect Dis, 2020).

Test: Toxicity liver stage against HepG2, at 10uM
Format: cell-based
Set-up: test concentration 10 uM, cell line HepG2-A16-CD81EGFP
Conditions: human, HepG2-A16-CD81EGFP cells; read-out: INHIBITION
Method in brief: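 Uninfected HepG2-A16-CD81EGFP cells, 3 × 10^3 per well, 1536-well, plated on prespotted compound at 10 μM final, parasite-free screening media added to match infected plates; puromycin 10 μM positive, DMSO 0.5% negative; run in parallel with 48 h PbLuc assay at 37 °C, 5% CO2; viability by CellTiter-Glo luminescence, normalized to controls.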

Structure (SMILES)	cytotoxicity at 10 µM
COc1ccc(Cl)cc1NCC(=O)NCCNc1cnccn1	-11.4%
NC(=O)CN1C(=O)CO[C@H]2CN(Cc3ccc(F)c(F)c3)C[C@H]21	2.44%
CCN(CC)CC[C@H]1CN(C(=O)NC2CCCCC2)CC[C@H]1CC(=O)O	7.77%
CC(C)NC(=O)NC[C@H]1OC[C@@H](NCc2ccccc2O)[C@@H]1O	-1.69%
O=C1CC2(CCN(C(=O)c3ccccn3)CC2)Oc2c(Cl)cc(Cl)cc21	1.73%
O=C(NCCCn1ccnc1)c1cccnc1OCC(F)(F)F	6.58%
COc1ccccc1CN1CC(OC)CN(C(=O)CC(C)C)CC1=O (stereo not given)	-3.3%
COc1cccc(OC)c1C(=O)N1CC(=O)N(C2CCC2)CC(O)C1 (stereo not given)	-5.59%
COc1cc2nc(C)n(CC(=O)NCCO)c(=O)c2cc1OC	-8.12%
Cc1cc(O)cc(=O)n1CCCC(=O)Nc1n[nH]c2cccc(F)c12	-8.85%
CN(C)S(=O)(=O)NCc1nn(CCN2CCCC2)c(=O)c2ccccc12	-6.88%
CC(C)NC(=O)N1CCC2(CC1)COc1ccccc1S(=O)(=O)N(C)C2	7.02%
O=C1CCCN1Cc1ncn2c1CN(C(=O)Cc1ccccc1)CCC2	6.49%
Cc1nnn2c1COCC(CNC(=O)c1cnoc1C)C2 (stereo not given)	-2.69%
Cc1cccc(CN2C[C@@H]3CN(C(=O)c4ccnnc4)C[C@@H]3C2=O)c1	-6.89%
CN(C)CCCNC(=O)c1cc(Cl)ccc1Cl	-6.56%
CC(CO)NC(=O)c1ccc2[nH]/c(=N\S(C)(=O)=O)sc2c1 (stereo not given)	-3.24%
CCOC(=O)N1CCN(C(=O)c2snnc2-c2ccc(OC)cc2)CC1	3.56%
CC(=O)c1c(C)nn(S(=O)(=O)c2ccc(C)c(C)c2)c1C	-8.46%
CCOCCCNC(=O)C(C)n1cc(Br)cn1 (stereo not given)	-4.24%
CCCc1noc(C2CCN(S(=O)(=O)c3cccs3)CC2)n1	1.5%
CCn1nccc1CNC(=O)C(C)n1cc2c(n1)c(C)nn2C (stereo not given)	5.32%
O=C(c1cncnc1)N1C[C@@H]2CC[C@H](Oc3cccc(F)c3)[C@@H]2C1	-17.1%
O=C(C1CC1)N1CCC(c2nc(O)c3c(n2)CN(C2CCCC2)CC3)C1 (stereo not given)	-24.1%
Cc1cnn(CCNCc2nccn2CC(F)(F)F)c1	6.51%
Cc1nccn1-c1ccc(NS(=O)(=O)c2cnn(C)c2)cn1	-6.38%
CCOCCOc1ccc(S(=O)(=O)N2CCc3c(nc[nH]c3=O)C2)cc1	-5.85%
CN(CCc1cccs1)CCc1nccs1	-5.81%

Structure (SMILES)	cytotoxicity at 10 µM
CC1(C)CN(C(=O)Nc2cc(C(F)(F)F)c[nH]c2=O)CCO1	5.12%
COC(=O)c1cccc(CNC(=O)CCC(F)(F)F)c1	11.6%
CCn1cnnc1CNC(=O)N(C)Cc1c(F)cccc1Cl	-5.56%
COC(=O)NCCC(=O)NC(C)Cc1ccccc1Br (stereo not given)	-5.29%
CC(C)NC(=O)CN1CCC2(CC1)OCCO2	-8.67%
CCN1CC(C(=O)NC(C)(C)CC)CC1=O (stereo not given)	1.82%
CC(CNC(=O)N1CCN(Cc2ccon2)CC1)N(C)C1CC1 (stereo not given)	-6.74%
CCCc1ccc(S(=O)(=O)NCCNC(=O)c2ccoc2)cc1	7.36%
CCCNC(=O)CCNC(=O)c1ccccc1N1CCOCC1	0.321%
Cc1noc(C)c1CNC(=O)N1CCC(OCC2CC2)CC1	-11%
O=S(=O)(c1cccnc1)N1CCCC1COc1ccccc1 (stereo not given)	-9.32%
CC(C)C1CN(S(=O)(=O)Cc2cccc(C#N)c2)CCS1 (stereo not given)	2.66%
CC(CC(=O)NS(C)(=O)=O)C1CCCCC1 (stereo not given)	-13.5%
N#Cc1ccc(NCCC2CCN(CC(F)(F)F)CC2)nc1	5.92%
CNC(=O)NC(=O)CNC(CC(F)(F)F)c1ccc(F)cc1 (stereo not given)	7.69%
CC(C)(C(=O)O)S(=O)(=O)c1ccc(Br)cc1	4.67%
Cc1ccc(N2CCCC(N3CCC(CO)CC3)C2=O)cc1 (stereo not given)	0.473%
CCC(CC)S(=O)(=O)NC(=O)c1ccc2c(c1)ncn2C	-6.58%
CCn1cc(CNC2CCN(c3cccc(Cl)c3)C2)cn1 (stereo not given)	-10.1%
COCc1nn(Cc2ccc(Br)s2)c(=O)o1	1.99%
O=C(NCc1ccc(Br)c(F)c1)Nc1cn[nH]c1	-6.62%
CCOCc1ccc(NC(=O)NC2CCCn3nc(CC)nc32)cc1 (stereo not given)	-7.68%
Cc1nc(C(C)(C)NC(=O)Nc2ccccc2)no1	-1.48%
Cc1cc(N2CCN(CC(=O)N(C)C)CC2)nc(-c2ccncc2)n1	-3.96%
Fc1cnc(N2CCC3(CCCN(c4nncs4)C3)C2)nc1 (stereo not given)	2.15%
CN(C)C(=O)[C@H]1C[C@@H]2CCN(Cc3ccncc3)C[C@H]2O1	0.866%
O=C(c1cn2ccsc2n1)N1CCN(CC2CC2)[C@@H]2CS(=O)(=O)C[C@@H]21	-2.82%
